Beta apoptosis: blocks beta cell apoptosis. INS-1E cytokine-induced death, ATP luminescence, 48 h; percent of positive-control rescue, neutral wells zero. protection from apoptosis, % (test concentration not listed). actives 0.8% (n = 300,000). AID 435005;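 active means Every replicate reaches about 75%, or at least half do and their mean reaches it too, limit read from the data; inconclusive means At least half of replicates reach the limit but their mean does not; inactive means Under half of replicates reach the limit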;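 further: 0% = cytokine-treated negative control wells and 100% = positive control rescue; higher means more ATP so stronger rescue from cytokine killing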
CSC inhib: blocks cancer stem cells | cancer stem cell-like cells viability, luminescence | inhibition, % at 7.5 µM | actives 1.1% (n = 300,000); in the data active means inhibition above about 75%; inconclusive means no clear call, values can overlap the other calls; tested in HMLE shEcad cells
XBP1 UPR activ: activators of adaptive arm of unfolded protein response (XBP1); AID 463104; CHO-XBP1 luciferase reporter, IRE1-XBP1 UPR activation, luminescence; percent of tunicamycin response, DMSO as zero; activation, % at 20 µM; actives 0.33% (n = 330,000);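 active means versus positive control, 20 µM dose yields 30% or more activation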;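 further: 100% = tunicamycin at 10 µg/mL and 0% = DMSO only wells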
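assay system = CHO-XBP1 luciferase reporter cells | amount = 1000 cells/well | buffer or medium = F12 plus 10% FBS | compound dosing = single point, 20 µM final compound, 1% DMSO | incubation = 16-18 h cell attachment at 37 °C, then 6 h compound exposure | detection = Steady-Glo luminescence read | controls = tunicamycin 10 µg/mL and vehicle-only wells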
Mdm2 MdmX PPI: inhibitors of human Mdm2/MdmX interaction | SaOS-2 split-luciferase Mdm2/MdmX complementation, luminescence | inhibition, % at 8 µM | actives 3% (n = 330,000) | AID 485346;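 active means inhibition of at least 50% at 8 µM in the primary screen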
Target sequence (O15151 whole entry, looked up): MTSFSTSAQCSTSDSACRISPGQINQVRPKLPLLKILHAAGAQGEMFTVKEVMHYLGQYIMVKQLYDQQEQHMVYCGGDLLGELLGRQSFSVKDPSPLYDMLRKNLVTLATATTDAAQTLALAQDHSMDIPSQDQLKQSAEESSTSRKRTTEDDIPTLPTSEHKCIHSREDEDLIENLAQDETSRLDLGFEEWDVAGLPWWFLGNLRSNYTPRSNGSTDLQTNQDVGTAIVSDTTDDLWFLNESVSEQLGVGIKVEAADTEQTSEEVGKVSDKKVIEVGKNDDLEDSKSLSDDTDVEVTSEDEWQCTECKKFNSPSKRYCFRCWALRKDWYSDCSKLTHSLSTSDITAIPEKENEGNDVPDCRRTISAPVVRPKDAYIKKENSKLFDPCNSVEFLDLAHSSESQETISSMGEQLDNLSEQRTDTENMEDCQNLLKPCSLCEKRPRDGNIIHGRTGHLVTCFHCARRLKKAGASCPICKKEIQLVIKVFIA
Target sequence (Q00987 whole entry, looked up): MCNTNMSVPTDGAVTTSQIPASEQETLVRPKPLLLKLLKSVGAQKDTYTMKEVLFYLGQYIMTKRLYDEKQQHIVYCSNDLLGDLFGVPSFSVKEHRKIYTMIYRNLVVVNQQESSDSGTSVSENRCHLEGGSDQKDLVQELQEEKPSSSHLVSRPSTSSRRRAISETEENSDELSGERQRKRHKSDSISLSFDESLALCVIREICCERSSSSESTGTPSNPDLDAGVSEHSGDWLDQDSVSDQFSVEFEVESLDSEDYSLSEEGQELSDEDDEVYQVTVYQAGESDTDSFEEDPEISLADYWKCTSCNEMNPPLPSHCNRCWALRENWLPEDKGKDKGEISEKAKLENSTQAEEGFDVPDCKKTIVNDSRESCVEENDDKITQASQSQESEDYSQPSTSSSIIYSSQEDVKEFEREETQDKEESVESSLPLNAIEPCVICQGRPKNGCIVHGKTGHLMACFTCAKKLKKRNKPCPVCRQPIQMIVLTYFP
T cruzi repl: T. cruzi replication inhibition; T. cruzi beta-gal in NIH3T3, luminescence, 90 h; inhibition, % (test concentration not listed); actives 1.4% (n = 300,000); AID 1885;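 active means mean inhibition across valid replicates above about 55%, limit read from the data; inconclusive means mean below that limit but half or more replicates reach it; inactive means mean below it, under half of replicates reach it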;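 further: signal also drops with host cell toxicity which is not excluded here; 0% = plate median of DMSO wells and 100% = zero luminescence signal; higher percent means less beta-gal luminescence so fewer parasites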
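System: NIH/3T3 fibroblasts plus reporter T. cruzi. Medium: DMEM plus 2% FBS. Probe or stimulus: 5000 reporter trypomastigotes per well. Compound: single 50 nL compound addition per well in DMSO. Incubation: co-culture of at least 90 h after 3 h attachment. Detection: GalScreen β-gal luminescence, detergent lysis, 60 min. Evaluation: parasite load inhibition, %.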
CHOP UPR activ: activators of apoptotic arm of unfolded protein response (CHOP). CHO-CHOP luciferase reporter, UPR activation, luminescence; percent of tunicamycin response over DMSO baseline. actives 0.34% (n = 330,000). activation, % at 10 µM;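 active means at 10 µM dose, activation of 40% or more, normalized to positive control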;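 further: 100% = tunicamycin at 10 µg/mL and 0% = DMSO alone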
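Material: CHO-CHOP cells, stable luciferase reporter of PERK-eIF2a-CHOP signalling; quantity: 500 reporter cells seeded per well; buffer or medium: F12 medium containing 10% fetal bovine serum; compound: one dose, 10 µM in 0.5% DMSO; incubation: 6 h compound treatment, 37 °C; measured by: Steady-Glo luciferase luminescence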
Mdm2 MdmX conf: confirmation of human Mdm2/MdmX interaction inhibitors; shares compounds with Mdm2 MdmX PPI; Mdm2-MdmX binding, luminescent assay; AID 489028; inhibition, % at 8 µM; actives 55% (n = 10,000); in the data active means inhibition above about 40%
FLuc counter: counter-screen for Mdm2/MdmX inhibitors: full-length luciferase; shares compounds with Mdm2 MdmX PPI; inhibition, % at 8 µM; actives 77% (n = 6,200); SaOS-2 full-length luciferase counterscreen, luminescence;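 active means mean inhibition at 8 µM reaching about 37%, which flags the compound as non-specific, limit read from the data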;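 further: p53-null SaOS-2 cells with luciferase driven by a doxycycline-inducible promoter; compound on cells about two nights before reading with doxycycline added after day one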
The depositor's hits bear a star. Shown are actives, neighbours in structure and some others; about 5% of the full set was active somewhere.

For O=C(c1ccc(S(=O)(=O)Cc2ccccc2F)c([N+](=O)[O-])c1)N1CCCCCC1 the results were Beta apoptosis -15, CSC inhib 11, XBP1 UPR activ 0, Mdm2 MdmX PPI 27, T cruzi repl 3 and CHOP UPR activ -1.
Screening Cc1ccc(C(C)NC(=O)c2cc3cc(Br)ccc3oc2=N)cc1 (stereo not drawn) returned Beta apoptosis -6, CSC inhib 21, XBP1 UPR activ 1, Mdm2 MdmX PPI 51*, T cruzi repl -4, CHOP UPR activ 3 and Mdm2 MdmX conf 35.
CCCCn1c(-c2ccc(C(C)(C)C)cc2)nc2cc3[nH]c(=O)c(C(C)C)nc3cc21 was read as Beta apoptosis -1, CSC inhib 10, XBP1 UPR activ 7, Mdm2 MdmX PPI 64*, T cruzi repl 14, CHOP UPR activ 0 and Mdm2 MdmX conf 26.
For CN1CCN(C(c2ccccc2)c2ccc(Cl)cc2)CC1 (stereo not drawn) the results were Beta apoptosis 6, CSC inhib 0, XBP1 UPR activ -6, Mdm2 MdmX PPI 36 and CHOP UPR activ -2.
`C/C(=N\NC(=O)c1ccccc1O)c1ccc(NC(=O)Cc2ccccc2)cc1` gave Beta apoptosis 23, CSC inhib -5, XBP1 UPR activ -3, Mdm2 MdmX PPI 51*, T cruzi repl -7, CHOP UPR activ 4 and Mdm2 MdmX conf 20.
`COc1ccc(C(=O)N[C@H](C(=O)NCc2ccco2)C(C)C)cc1` gave Beta apoptosis 0, CSC inhib 9, XBP1 UPR activ -1, Mdm2 MdmX PPI -4, T cruzi repl -6 and CHOP UPR activ 0.
Screening Cc1nnc(-c2ccccc2)c(=O)n1/N=C/c1c(O)ccc2ccccc12 returned Beta apoptosis 88*, CSC inhib 12, XBP1 UPR activ 0, Mdm2 MdmX PPI 54*, T cruzi repl 65*, CHOP UPR activ -3, Mdm2 MdmX conf 57* and FLuc counter 31.
`COC(=O)c1c(NC(=O)c2ccco2)sc(C(=O)N(C)C)c1C` gave Beta apoptosis -3, CSC inhib 6, XBP1 UPR activ 5, Mdm2 MdmX PPI 22, T cruzi repl 0 and CHOP UPR activ 1.
`Cc1ccc(NC(=O)c2cc3ccccc3oc2=O)cc1S(=O)(=O)N(C)C` gave Beta apoptosis -10, CSC inhib -1, XBP1 UPR activ -10, Mdm2 MdmX PPI 89*, T cruzi repl 1, CHOP UPR activ -8, Mdm2 MdmX conf 94* and FLuc counter 26.
For CN(C(=S)NC(=O)Cc1ccccc1)c1ccccc1 the results were Beta apoptosis -2, CSC inhib -1, XBP1 UPR activ 1, Mdm2 MdmX PPI 16, T cruzi repl -36 and CHOP UPR activ 2.
COc1ccc2nc(C)cc(N/N=C/c3ccccc3)c2c1 was read as Beta apoptosis 96*, CSC inhib 97*, XBP1 UPR activ 14, Mdm2 MdmX PPI 100*, CHOP UPR activ 12 and Mdm2 MdmX conf 26.
COCCOc1ccc(C(F)(F)F)cc1NC(=O)c1ccccc1 was read as Beta apoptosis 4, XBP1 UPR activ -2, Mdm2 MdmX PPI -4, T cruzi repl 12 and CHOP UPR activ 3.
For CCCCS(=O)(=O)N1CCCC(C(=O)NCC2CCCO2)C1 (stereo not drawn) the results were Beta apoptosis -4, CSC inhib -10, XBP1 UPR activ -4, Mdm2 MdmX PPI 3, T cruzi repl 5 and CHOP UPR activ 3.
O=C(N/N=C/c1cc(Cl)c(O)c(Cl)c1)c1cc2c(ccc3ccccc32)o1 was read as CSC inhib -4, XBP1 UPR activ 0, Mdm2 MdmX PPI 14, T cruzi repl 15 and CHOP UPR activ 4.

Compound activity from PubChem BioAssay.
